Laboratory results as given in ChEMBL document CHEMBL4393719, “Tetrahydro-3-benzazepines with fluorinated side chains as NMDA and σ1 receptor antagonists: Synthesis, receptor affinity, selectivity and antiallodynic activity” (Eur J Med Chem, 2019).

Columns and labels:
[1] = biological target: 5-hydroxytryptamine receptor 1A (Homo sapiens) (UniProt P08908); assay: Displacement of [3H]8-OH-DPAT from human 5HT1A receptor at 1 uM incubated for 2 hrs scintillation counting method relative to control
Chain of 5-hydroxytryptamine receptor 1A (Homo sapiens) (P08908 whole entry): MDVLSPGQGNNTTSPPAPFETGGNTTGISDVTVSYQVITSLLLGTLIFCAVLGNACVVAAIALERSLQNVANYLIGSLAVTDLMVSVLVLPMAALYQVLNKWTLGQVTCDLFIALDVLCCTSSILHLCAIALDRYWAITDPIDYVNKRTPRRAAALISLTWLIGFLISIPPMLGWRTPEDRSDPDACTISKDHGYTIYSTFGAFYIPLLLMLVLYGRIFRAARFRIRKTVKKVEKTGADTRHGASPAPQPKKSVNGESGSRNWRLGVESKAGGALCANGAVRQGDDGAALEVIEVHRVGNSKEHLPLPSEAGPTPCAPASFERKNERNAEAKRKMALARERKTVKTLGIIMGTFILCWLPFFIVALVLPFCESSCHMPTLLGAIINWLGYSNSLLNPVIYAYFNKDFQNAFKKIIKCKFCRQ
Procedure, shortened: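 Human 5-HT1A-enriched membranes (10 μg), 2 nM [3H]-8-OH-DPAT, 50 mM Tris-HCl/5 mM MgCl2 pH 7.4, 0.1% DMSO final, 2 h at 37 °C; 10 μM 5-HT for nonspecific binding. Compound at 1 μM; radioligand displacement read after GF/C filtration.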

[2] = organism: Sus scrofa; settings: at 1 µM
[3] = biological target: Sigma non-opioid intracellular receptor 1 (Cavia porcellus, UniProt Q60492); format: cell membranes;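 also: radioligand displacement of [3H]-(+)-pentazocine from guinea pig brain cortex membranes, 120 min incubation, bound radioactivity read by scintillation counting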
Chain of Sigma non-opioid intracellular receptor 1 (Q60492 whole entry): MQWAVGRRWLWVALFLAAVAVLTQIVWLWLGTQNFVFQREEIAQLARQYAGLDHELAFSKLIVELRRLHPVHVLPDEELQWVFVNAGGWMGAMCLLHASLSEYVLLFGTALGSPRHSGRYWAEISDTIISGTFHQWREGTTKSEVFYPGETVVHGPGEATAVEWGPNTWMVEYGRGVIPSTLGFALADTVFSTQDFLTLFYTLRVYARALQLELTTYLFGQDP

[4] = test system: HepG2; assay: Cytotoxicity against human HepG2 assessed as reduction in cell viability at 1 to 100 uM after 20 hrs by MTT assay; format: cell-based; settings: hepg2, 20 h
Procedure, shortened: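 HepG2 cells, 3 x 10^4/well, grown 24 h in MEM/10% FBS, then exposed 20 h in serum-free medium to compound at 1, 10, 100 µM (from DMSO solutions). MTT 0.5 mg/mL for 4 h, formazan dissolved in DMSO, OD 550 nm. IC50 taken as lowest concentration giving ≥50% cytotoxicity versus untreated cells; duplicates in two assays (n = 4).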

[5] = Drug metabolism in rat liver microsomes at 1 uM incubated for 1 hr in presence of NADPH by UPLC-MS analysis; format: ADME, Microsome; settings: read-out: Drug metabolism
Procedure, shortened: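 Liver microsomes, compound 1 µM, 37 °C for 1 h in 50 mM Na/K phosphate pH 7.4, 3 mM MgCl2, NADPH-regenerating system, CYP 0.3 nmol/mL. Aliquots at 0, 10, 20, 40, 60 min quenched with cold acetonitrile, supernatants by UPLC-MS/MS; % parent remaining at end reported. Terfenadine as positive control.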

[6] = Selectivity ratio of Ki for GluN2B/GluN1a (unknown origin) expressed in mouse L(tk-) cell membranes to Ki for sigma1 receptor in guinea pig brain cortex membranes; format: cell-based
[7] = biological target: Sodium-dependent noradrenaline transporter (Homo sapiens) (UniProt P23975); assay: Displacement of [3H]nisoxetine from recombinant human norepinephrine transporter at 1 uM after 60 mins by scintillation counting method relative to control
Chain of Sodium-dependent noradrenaline transporter (Homo sapiens) (P23975 whole entry): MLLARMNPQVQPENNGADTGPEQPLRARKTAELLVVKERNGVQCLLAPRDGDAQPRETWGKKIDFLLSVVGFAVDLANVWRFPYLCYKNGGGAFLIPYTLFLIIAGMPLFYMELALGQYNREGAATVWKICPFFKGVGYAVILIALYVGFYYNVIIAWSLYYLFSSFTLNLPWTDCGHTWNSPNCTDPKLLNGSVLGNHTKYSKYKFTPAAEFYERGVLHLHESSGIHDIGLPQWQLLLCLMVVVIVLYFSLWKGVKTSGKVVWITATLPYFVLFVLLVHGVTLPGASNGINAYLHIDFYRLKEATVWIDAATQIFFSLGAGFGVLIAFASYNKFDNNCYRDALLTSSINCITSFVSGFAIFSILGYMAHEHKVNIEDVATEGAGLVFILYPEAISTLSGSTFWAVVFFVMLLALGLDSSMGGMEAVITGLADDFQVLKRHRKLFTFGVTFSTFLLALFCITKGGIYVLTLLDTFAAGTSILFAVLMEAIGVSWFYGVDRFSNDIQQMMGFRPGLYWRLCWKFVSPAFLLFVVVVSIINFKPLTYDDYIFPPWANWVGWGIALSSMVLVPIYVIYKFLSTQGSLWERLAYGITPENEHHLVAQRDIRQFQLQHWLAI
Procedure, shortened: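 Human NET-enriched membranes (1 μg), 5 nM [3H]nisoxetine in 50 mM Tris-HCl, 120 mM NaCl, 5 mM KCl, pH 7.4, 1% DMSO final; 60 min at 4 °C; 10 μM desipramine for nonspecific binding. Single 1 μM compound; filtration, displacement of radioligand.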

[8] = biological target: 5-hydroxytryptamine receptor 2B (Homo sapiens) (UniProt P41595); assay: Displacement of [3H]-LSD from recombinant human 5HT2B receptor at 1 uM after 30 mins by scintillation counting method relative to control
Chain of 5-hydroxytryptamine receptor 2B (Homo sapiens) (P41595 whole entry): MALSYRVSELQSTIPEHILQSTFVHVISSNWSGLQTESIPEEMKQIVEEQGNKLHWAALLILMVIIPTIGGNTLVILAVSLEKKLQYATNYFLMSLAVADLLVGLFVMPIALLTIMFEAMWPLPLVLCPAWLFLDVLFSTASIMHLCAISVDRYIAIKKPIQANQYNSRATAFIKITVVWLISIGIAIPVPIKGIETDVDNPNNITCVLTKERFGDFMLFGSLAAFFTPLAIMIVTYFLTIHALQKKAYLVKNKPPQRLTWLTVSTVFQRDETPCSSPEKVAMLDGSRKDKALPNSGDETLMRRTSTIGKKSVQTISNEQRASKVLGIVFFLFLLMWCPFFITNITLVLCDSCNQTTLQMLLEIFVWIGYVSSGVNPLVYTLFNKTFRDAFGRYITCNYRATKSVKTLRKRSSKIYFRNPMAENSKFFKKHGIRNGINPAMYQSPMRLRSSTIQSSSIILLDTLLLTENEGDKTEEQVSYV
Procedure, shortened: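 Human 5-HT2B-enriched membranes (5 µg), 1 nM [3H]LSD in 50 mM Tris-HCl, 4 mM CaCl2, 1% ascorbic acid, pH 7.4, 0.1% DMSO; 30 min, 37 °C; 50 µM 5-HT for nonspecific binding. Single 1 µM compound concentration; displacement after filtration.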

[9] = biological target: T1, Sigma intracellular receptor 2 (Rattus norvegicus, UniProt Q5U3Y7); assay: Displacement of [3H]-di-o-tolylguanidine from sigma2 receptor in rat liver membranes incubated for 120 mins by scintillation counting method; format: cell membranes
T1 sequence (Q5U3Y7 whole entry): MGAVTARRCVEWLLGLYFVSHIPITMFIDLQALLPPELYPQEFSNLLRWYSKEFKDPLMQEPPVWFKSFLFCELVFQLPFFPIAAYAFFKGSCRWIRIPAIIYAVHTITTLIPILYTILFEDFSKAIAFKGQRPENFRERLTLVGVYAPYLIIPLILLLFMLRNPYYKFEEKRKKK

inhibition [1]: 70%
inhibition [2]: 21%
Ki [3]: 6.6 nM
metabolised at 1 h, 1 µM [5]: 100%
inhibition [7]: < 50%
inhibition [8]: < 50%
Ki [9]: 115 nM
Compound: COc1ccc2c(c1)CCN(CCC(F)Cc1ccccc1)CC2 (centres undefined)
Activity [4]: Toxic
Ratio Ki [6]: < 18
